The text below walks through data of ChEMBL document CHEMBL1140053, “Discovery of antimycobacterial spiro-piperidin-4-ones: an atom economic, stereoselective synthesis, and biological intervention” (J Med Chem, 2008).

In general, MIC refers to the lowest concentration that inhibits growth of the organism. The low end stands for greater potency, the high end for weaker potency.

The structures appear in SMILES notation. In brackets after ≈: the same amount, converted by molar mass.

For this assay, the system named is Mycobacterium tuberculosis. The assay can be described thus: Antimycobacterial activity against multidrug-resistant Mycobacterium tuberculosis by agar dilution method. It counts as functional. The method in brief: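 Clinical MDR isolate resistant to isoniazid, rifampicin, ethambutol and ofloxacin. Agar dilution in Middlebrook 7H11 agar with OADC, pH 7.40, NCCLS-like method, run in duplicate. MIC is the lowest concentration giving complete inhibition of growth.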

In the case of `COc1ccccc1/C=C1\CN(C)C[C@@]2(C1=O)[C@@H](c1ccccc1OC)[C@@H]1CCCN1[C@@]21C(=O)Nc2ccccc21` (racemic), it took 0.71 µg/mL (≈ 1.29 µM) to inhibit growth (MIC).

`CN1C/C(=C\c2cccs2)C(=O)[C@]2(C1)[C@@H](c1cccs1)CN(C)[C@@]21C(=O)Nc2ccccc21` (racemic) had an MIC of 3.28 µg/mL (≈ 6.9 µM). Compound `CN1C/C(=C\c2cccs2)C(=O)[C@]2(C1)[C@@H](c1cccs1)[C@@H]1CCCN1[C@@]21C(=O)Nc2ccccc21` (racemic) registered an MIC of 0.38 µg/mL (≈ 0.757 µM). For the compound `CN1C/C(=C\c2ccccc2Cl)C(=O)[C@]2(C1)[C@@H](c1ccccc1Cl)CN(C)[C@@]21C(=O)Nc2ccccc21` (racemic), the MIC was 0.08 µg/mL (≈ 0.15 µM). `CN1C/C(=C\c2ccc(F)cc2)C(=O)[C@]2(C1)[C@@H](c1ccc(F)cc1)[C@H](c1ccccc1)N[C@@]21C(=O)Nc2ccccc21` (racemic) had an MIC of 0.16 µg/mL (≈ 0.285 µM).

With `CN1C/C(=C\c2cccc(F)c2)C(=O)[C@]2(C1)[C@@H](c1cccc(F)c1)CN(C)[C@@]21C(=O)Nc2ccccc21` (racemic), it took 1.56 µg/mL (≈ 3.12 µM) to inhibit growth (MIC). The compound `CN1C/C(=C\c2ccccc2Cl)C(=O)[C@]2(C1)[C@@H](c1ccccc1Cl)[C@@H]1CCCN1[C@@]21C(=O)Nc2ccccc21` (racemic) came in with an MIC of 0.71 µg/mL (≈ 1.27 µM). `CN1C/C(=C\c2ccc(Cl)cc2Cl)C(=O)[C@]2(C1)[C@@H](c1ccc(Cl)cc1Cl)CN(C)[C@@]21C(=O)Nc2ccccc21` (racemic): the lowest concentration to inhibit growth (MIC) was 2.59 µg/mL (≈ 4.31 µM). The figure for `CN1C/C(=C\c2ccccc2)C(=O)[C@]2(C1)[C@@H](c1ccccc1)[C@H](c1ccccc1)N[C@@]21C(=O)Nc2ccccc21` (racemic) is 1.49 µg/mL (≈ 2.83 µM).

As to `Cc1ccc(/C=C2\CN(C)C[C@@]3(C2=O)[C@@H](c2ccc(C)cc2)[C@H](c2ccccc2)N[C@@]32C(=O)Nc3ccccc32)cc1` (racemic), the MIC came to 1.41 µg/mL (≈ 2.55 µM). The figure for `COc1ccc(/C=C2\CN(C)C[C@@]3(C2=O)[C@@H](c2ccc(OC)cc2)[C@H](c2ccccc2)N[C@@]32C(=O)Nc3ccccc32)cc1` (racemic) is 0.67 µg/mL (≈ 1.14 µM); for `CN1C/C(=C\c2ccc(Cl)cc2Cl)C(=O)[C@]2(C1)[C@@H](c1ccc(Cl)cc1Cl)[C@H](c1ccccc1)N[C@@]21C(=O)Nc2ccccc21` (racemic) it is 2.35 µg/mL (≈ 3.54 µM). `COc1ccccc1/C=C1\CN(C)C[C@@]2(C1=O)[C@@H](c1ccccc1OC)[C@H](c1ccccc1)N[C@@]21C(=O)Nc2ccccc21` (racemic) showed a minimum inhibitory concentration (MIC) of 2.67 µg/mL (≈ 4.56 µM).

The compound `CN1C/C(=C\c2ccccc2Cl)C(=O)[C@]2(C1)[C@@H](c1ccccc1Cl)[C@H](c1ccccc1)N[C@@]21C(=O)Nc2ccccc21` (racemic) displayed an MIC of 5.27 µg/mL (≈ 8.86 µM).

Take `CN1C/C(=C\c2cccc3ccccc23)C(=O)[C@]2(C1)[C@@H](c1cccc3ccccc13)[C@@H]1CCCN1[C@@]21C(=O)Nc2ccccc21` (racemic): it took 5.31 µg/mL (≈ 9 µM) to inhibit growth (MIC). Regarding `Cc1ccccc1/C=C1\CN(C)C[C@@]2(C1=O)[C@@H](c1ccccc1C)[C@H](c1ccccc1)N[C@@]21C(=O)Nc2ccccc21` (racemic), inhibition of growth (MIC) required 2.82 µg/mL (≈ 5.09 µM). In the case of `COc1ccc(/C=C2\CN(C)C[C@@]3(C2=O)[C@@H](c2ccc(OC)cc2)CN(C)[C@@]32C(=O)Nc3ccccc32)cc1` (racemic), the MIC came to 0.36 µg/mL (≈ 0.688 µM). The figure for `COc1ccccc1/C=C1\CN(C)C[C@@]2(C1=O)[C@@H](c1ccccc1OC)CN(C)[C@@]21C(=O)Nc2ccccc21` (racemic) is 1.49 µg/mL (≈ 2.85 µM).

The compound `CN1C/C(=C\c2ccc(F)cc2)C(=O)[C@]2(C1)[C@@H](c1ccc(F)cc1)[C@@H]1CCCN1[C@@]21C(=O)Nc2ccccc21` (racemic) came in with an MIC of 2.97 µg/mL (≈ 5.65 µM). As for `CN1C/C(=C\c2ccco2)C(=O)[C@]2(C1)[C@@H](c1ccco1)CN(C)[C@@]21C(=O)Nc2ccccc21` (racemic), 3.52 µg/mL (≈ 7.94 µM) was the least that counted as inhibitory (MIC). As for `Cc1ccccc1/C=C1\CN(C)C[C@@]2(C1=O)[C@@H](c1ccccc1C)CN(C)[C@@]21C(=O)Nc2ccccc21` (racemic), the MIC was 0.39 µg/mL (≈ 0.793 µM). Regarding `NNC(=O)c1ccncc1` [ISONIAZID], it took 45.6 µg/mL (≈ 332 µM) to inhibit growth (MIC).
